How the values were obtained:
[1] = molecular target: Tyrosine-protein kinase ABL1 (Homo sapiens) (UniProt P00519); assay: Inhibition of human ABL1 (S229 to K512 residues) expressed in mammalian expression system at 100 nM by KINOMEscan assay relative to control
[2] = molecular target: Cytoplasmic tyrosine-protein kinase BMX (Homo sapiens) (UniProt P51813); assay: Inhibition of recombinant human BMX (M1 to H675 residues) expressed in bacterial expression system at 100 nM by KINOMEscan assay relative to control
[3] = system: RAW264.7; assay: Inhibition of protumorigenic potential of mouse RAW264.7 cells assessed as abrogation of human LNCAP cell growth enhancement of macrophages at 0.4 uM co-cultured for 48 hrs by CCK8 assay relative to control; assay type: functional; conditions: RAW264.7, 48 h
In short: (§1)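 LNCaP cells, (2−4) × 10^5, were seeded in the lower transwell chamber. After 2 h, (1−2) × 10^6 RAW264.7 cells were added in a 0.4 μm insert. Compound at 0.016–2.0 μM was added to the top chamber and cells were cocultured 48 h at 37 °C. LNCaP cells were then imaged and counted by CCK8. Run three times, each in triplicate.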

[4] = Cmax in Sprague-Dawley rat at 25 mg/kg administered via oral gavage measured up to 72 hrs by LC/MS analysis; assay type: ADME, organism-based; set-up: dose 25 mg/kg, route oral; conditions: in vivo
In short: (§2)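 Male Sprague-Dawley rats, 4–6 weeks old, acclimatised 1 week, were dosed iv at 5 mg/kg or by oral gavage at 25 mg/kg. Vehicle was 2% DMSO, 4% EtOH, 4% castor oil, 90% H2O. Blood was drawn by orbital sinus puncture from 2 min to 72 h into heparinized tubes. Plasma was assayed by LC/MS with propranolol as internal standard. Three animals per group.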

[5] = system: RAW264.7; assay: Antimigratory activity against mouse RAW264.7 cells assessed as inhibition of human LNCaP-MDV-CM mediated macrophage migration after 24 hrs by crystal violet staining based transwell assay; assay type: functional, cell-based
In short: (§3)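 RAW264.7 cells, (2−4) × 10^5, were placed serum-free in the upper insert of a transwell. The lower chamber held conditioned medium from LNCaP cells grown 48 h in 10% FBS RPMI 1640 with 10 μM MDV3100 or DMSO. Compound at 0.625–5.0 μM was added to the top chamber for 24 h at 37 °C. Migrated cells were fixed in methanol, stained with 0.25% crystal violet and counted in six random fields at 200×. Three independent experiments.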

[6] = molecular target: T1, Macrophage colony-stimulating factor 1 receptor (Mus musculus) (UniProt P09581); assay: Inhibition of CSF1R phosphorylation in mouse RAW264.7 cells at 80 nM preincubated for 6 hrs followed by CSF1 stimulation for 20 mins by Western blot analysis relative to control; assay type: cell-based
T1 sequence (whole entry): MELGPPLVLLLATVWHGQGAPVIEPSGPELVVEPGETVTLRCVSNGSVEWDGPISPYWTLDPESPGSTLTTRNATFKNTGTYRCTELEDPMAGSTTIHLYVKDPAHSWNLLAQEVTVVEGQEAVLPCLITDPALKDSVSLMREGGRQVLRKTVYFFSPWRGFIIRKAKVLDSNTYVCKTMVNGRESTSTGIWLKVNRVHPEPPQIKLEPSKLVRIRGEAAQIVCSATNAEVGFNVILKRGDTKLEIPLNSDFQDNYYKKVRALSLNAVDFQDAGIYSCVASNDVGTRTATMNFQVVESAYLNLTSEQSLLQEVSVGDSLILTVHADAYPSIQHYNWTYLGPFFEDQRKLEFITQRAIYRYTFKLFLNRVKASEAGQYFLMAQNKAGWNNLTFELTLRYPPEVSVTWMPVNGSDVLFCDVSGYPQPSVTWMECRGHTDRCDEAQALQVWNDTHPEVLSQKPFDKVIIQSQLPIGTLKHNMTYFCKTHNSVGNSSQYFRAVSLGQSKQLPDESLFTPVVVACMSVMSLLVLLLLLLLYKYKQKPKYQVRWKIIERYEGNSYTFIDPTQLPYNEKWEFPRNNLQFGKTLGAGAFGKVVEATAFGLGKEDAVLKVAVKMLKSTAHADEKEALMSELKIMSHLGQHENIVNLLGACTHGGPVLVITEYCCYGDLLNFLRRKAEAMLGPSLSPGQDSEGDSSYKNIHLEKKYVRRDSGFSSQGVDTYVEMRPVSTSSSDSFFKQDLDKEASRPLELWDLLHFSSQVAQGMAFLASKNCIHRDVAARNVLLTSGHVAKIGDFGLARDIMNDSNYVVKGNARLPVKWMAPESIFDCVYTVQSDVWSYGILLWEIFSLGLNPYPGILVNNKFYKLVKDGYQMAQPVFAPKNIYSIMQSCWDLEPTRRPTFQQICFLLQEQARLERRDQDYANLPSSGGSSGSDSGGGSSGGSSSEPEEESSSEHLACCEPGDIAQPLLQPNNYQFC
In short: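 RAW264.7 cells were seeded, incubated overnight and treated 6 h with graded compound concentrations, then stimulated 20 min with CSF-1 (50 ng/mL). Lysates were run on 8−12% SDS-PAGE and immunoblotted for p-CSF1R (Tyr723), CSF1R, p-AKT, AKT and GAPDH. Bands were quantified and normalized to GAPDH. Mean ± SEM of at least three experiments.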

[7] = system: RAW264.7; assay: Downregulation of ARG1 mRNA expression in mouse RAW264.7 cells after 48 hrs by qRT-PCR analysis relative to DMSO; assay type: functional, cell-based
In short: (§4)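 RAW264.7 macrophages were treated 48 h with compound at 0.08, 0.4 or 2.0 μM, or DMSO vehicle. Total RNA was extracted with TRIzol and transcripts were quantified by qRT-PCR using gene-specific primers. Run three times, each in triplicate.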

[8] = system: RAW264.7; assay: Downregulation of MMP9 mRNA expression in mouse RAW264.7 cells after 48 hrs by qRT-PCR analysis relative to DMSO; assay type: functional, cell-based; in short: as §4
[9] = system: RAW264.7; assay: Inhibition of protumorigenic potential of mouse RAW264.7 cells assessed as abrogation of human LNCAP cell growth enhancement of macrophages at 2 uM co-cultured for 48 hrs by CCK8 assay relative to control; assay type: functional; conditions: RAW264.7, 48 h; in short: as §1
[10] = system: RAW264.7; assay: Antimigratory activity against mouse RAW264.7 cells assessed as inhibition of human LNCaP-MDV-CM mediated macrophage migration at 5 uM after 24 hrs by crystal violet staining based transwell assay relative to control; assay type: functional; conditions: RAW264.7, 24 h; in short: as §3
[11] = molecular target: Receptor-type tyrosine-protein kinase FLT3 (Homo sapiens, UniProt P36888); assay: Inhibition of recombinant human His-tagged FLT3 (564 to 958 residues) expressed in baculovirus using poly (Glu,Tyr) as substrate after 2 hrs by PK-Light ATP assay
[12] = AUC (0 to infinity) in Sprague-Dawley rat at 5 mg/kg, iv measured up to 72 hrs by LC/MS analysis; assay type: ADME, organism-based; set-up: dose 5 mg/kg, time infinity, route intravenous; conditions: in vivo; in short: as §2
[13] = Half life in Sprague-Dawley rat at 25 mg/kg administered via oral gavage measured up to 72 hrs by LC/MS analysis; assay type: ADME, organism-based; conditions: in vivo; in short: as §2
[14] = organism: Homo sapiens; assay: Selectivity ratio of IC50 for recombinant cytoplasmic human GST-tagged PDGFRalpha expressed in baculovirus to IC50 for recombinant human His-tagged CSF1R cytoplasmic domain (538 to 910 residues) expressed in baculovirus

Tyrosine-protein kinase ABL1 (Homo sapiens), sequence (P00519 whole entry, the tested form may be a part): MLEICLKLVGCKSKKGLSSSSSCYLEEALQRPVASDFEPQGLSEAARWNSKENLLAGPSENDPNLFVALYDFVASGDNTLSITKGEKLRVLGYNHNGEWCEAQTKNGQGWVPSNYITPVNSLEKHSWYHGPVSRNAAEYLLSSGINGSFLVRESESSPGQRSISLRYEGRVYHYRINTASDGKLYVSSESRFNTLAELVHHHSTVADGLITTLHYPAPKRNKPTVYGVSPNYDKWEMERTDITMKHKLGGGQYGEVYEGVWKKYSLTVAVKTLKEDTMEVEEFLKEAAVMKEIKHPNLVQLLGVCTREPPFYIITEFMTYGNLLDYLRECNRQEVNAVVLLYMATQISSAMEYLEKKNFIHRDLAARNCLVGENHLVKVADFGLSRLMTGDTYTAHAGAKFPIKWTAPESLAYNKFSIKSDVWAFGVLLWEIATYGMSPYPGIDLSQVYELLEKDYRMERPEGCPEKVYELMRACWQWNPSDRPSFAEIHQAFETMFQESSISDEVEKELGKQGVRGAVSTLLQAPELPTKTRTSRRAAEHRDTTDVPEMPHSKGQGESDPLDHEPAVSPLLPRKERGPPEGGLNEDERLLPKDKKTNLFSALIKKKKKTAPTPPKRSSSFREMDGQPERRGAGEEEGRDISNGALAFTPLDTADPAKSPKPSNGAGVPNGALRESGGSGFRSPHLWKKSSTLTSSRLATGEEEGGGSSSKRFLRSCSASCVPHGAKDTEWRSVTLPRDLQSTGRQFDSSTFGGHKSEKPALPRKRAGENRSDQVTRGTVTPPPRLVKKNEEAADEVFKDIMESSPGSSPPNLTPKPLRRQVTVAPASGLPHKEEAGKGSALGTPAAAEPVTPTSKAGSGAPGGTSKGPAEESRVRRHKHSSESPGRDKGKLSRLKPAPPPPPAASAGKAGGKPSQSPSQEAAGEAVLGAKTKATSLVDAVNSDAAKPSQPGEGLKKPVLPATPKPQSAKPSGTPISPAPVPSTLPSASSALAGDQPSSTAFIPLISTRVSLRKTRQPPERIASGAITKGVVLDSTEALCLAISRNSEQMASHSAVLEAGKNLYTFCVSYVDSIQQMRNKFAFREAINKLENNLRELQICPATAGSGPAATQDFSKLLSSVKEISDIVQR
Receptor-type tyrosine-protein kinase FLT3, sequence (P36888 whole entry, the tested form may be a part): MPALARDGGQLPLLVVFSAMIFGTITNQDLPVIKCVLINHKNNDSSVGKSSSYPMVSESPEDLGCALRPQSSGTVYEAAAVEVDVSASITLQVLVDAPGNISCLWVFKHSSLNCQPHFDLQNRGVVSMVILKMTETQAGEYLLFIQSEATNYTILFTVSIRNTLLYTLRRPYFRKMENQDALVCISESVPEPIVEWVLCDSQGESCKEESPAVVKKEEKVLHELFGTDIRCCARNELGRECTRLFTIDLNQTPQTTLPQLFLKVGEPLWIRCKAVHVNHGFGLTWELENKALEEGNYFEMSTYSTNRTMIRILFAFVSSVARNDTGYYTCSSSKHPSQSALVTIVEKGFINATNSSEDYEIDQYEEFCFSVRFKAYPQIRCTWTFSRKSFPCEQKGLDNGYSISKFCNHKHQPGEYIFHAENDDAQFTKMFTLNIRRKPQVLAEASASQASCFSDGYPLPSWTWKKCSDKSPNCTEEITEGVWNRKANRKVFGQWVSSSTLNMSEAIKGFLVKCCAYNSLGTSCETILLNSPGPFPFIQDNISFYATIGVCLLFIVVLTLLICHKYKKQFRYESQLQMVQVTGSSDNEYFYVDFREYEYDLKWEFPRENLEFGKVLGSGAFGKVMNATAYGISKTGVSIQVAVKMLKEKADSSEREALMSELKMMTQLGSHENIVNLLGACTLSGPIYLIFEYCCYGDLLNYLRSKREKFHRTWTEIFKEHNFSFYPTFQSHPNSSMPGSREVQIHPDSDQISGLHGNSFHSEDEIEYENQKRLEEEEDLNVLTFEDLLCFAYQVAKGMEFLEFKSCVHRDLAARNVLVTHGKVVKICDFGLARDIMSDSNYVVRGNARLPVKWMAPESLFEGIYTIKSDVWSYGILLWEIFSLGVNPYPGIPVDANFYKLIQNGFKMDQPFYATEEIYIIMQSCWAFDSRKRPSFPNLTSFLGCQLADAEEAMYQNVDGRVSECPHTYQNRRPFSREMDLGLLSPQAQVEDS
Cytoplasmic tyrosine-protein kinase BMX (Homo sapiens), sequence (P51813 whole entry, the tested form may be a part): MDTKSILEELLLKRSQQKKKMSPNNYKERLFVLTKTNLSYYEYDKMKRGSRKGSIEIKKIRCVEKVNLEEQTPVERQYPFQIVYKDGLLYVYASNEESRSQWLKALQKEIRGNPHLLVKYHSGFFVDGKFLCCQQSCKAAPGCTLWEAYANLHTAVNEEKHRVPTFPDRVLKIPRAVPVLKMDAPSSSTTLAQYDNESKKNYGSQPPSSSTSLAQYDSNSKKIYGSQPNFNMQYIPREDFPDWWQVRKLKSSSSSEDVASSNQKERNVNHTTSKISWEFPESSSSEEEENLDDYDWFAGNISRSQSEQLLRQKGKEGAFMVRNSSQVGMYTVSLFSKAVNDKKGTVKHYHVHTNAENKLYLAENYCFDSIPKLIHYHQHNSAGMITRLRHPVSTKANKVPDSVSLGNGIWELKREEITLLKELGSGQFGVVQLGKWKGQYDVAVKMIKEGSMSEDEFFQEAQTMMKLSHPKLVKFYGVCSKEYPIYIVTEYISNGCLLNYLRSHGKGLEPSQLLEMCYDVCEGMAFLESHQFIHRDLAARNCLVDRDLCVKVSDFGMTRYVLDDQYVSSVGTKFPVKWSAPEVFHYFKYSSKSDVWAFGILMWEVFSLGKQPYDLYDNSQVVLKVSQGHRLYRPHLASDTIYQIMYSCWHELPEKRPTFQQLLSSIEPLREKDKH

- inhibition [1]: > 90%
- inhibition [2]: > 90%
- Cmax [4]: 2520 ng/mL
- inhibition [6]: 50%
- IC50 [11]: 37 nM
- AUC(0-inf) [12]: 2910 ng·h/mL
- half-life [13]: 1.08 h
- Ratio IC50 [14]: 10 to 35
Compound: CCC(=O)N1CC[C@H](N2C(=O)N(c3cc(OC)ccc3Cl)Cc3cnc(Nc4ccc(N5CCN(C6COC6)CC5)c(C)c4)nc32)C1
- inhibition at 0.4 µM [3]: 85%
- inhibition [5]: Dose-dependent effect
- Activity [7]: Dose-dependent effect
- Activity [8]: Dose-dependent effect
- inhibition at 2 µM [9]: 94.6%
- inhibition at 5 µM [10]: 90.7%
